≈ marks a conversion by molar mass, not a printed value. Where “and” joins values, the source holds several entries; their conditions need not be identical. Equal values may be shown once.
What was measured:
[1] = tested on: normal T-lymphocytes (peripheral blood mononuclear cells: PBMC); conditions: PBMC vs Jurkat; ref [34]; cited from earlier work
[2] = tested on: Jurkat-shBak cells (Bax/Bak-deficient Jurkat cells); conditions: 25 μM; ref [33]; cited from earlier work
[3] = tested on: Jurkat control (CN) cells; conditions: 25 μM; ref [33]; cited from earlier work
[4] = ref [34], cited from earlier work
[5] = tested on: plasmid (pBR322) DNA; assay: Electrophoresis mobility shift assay with plasmid DNA; assay type: binding; conditions: metal/DNA ratios 0.25, 0.5, 1.0; 37 °C, 20 h
Summary of the method: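 pBR322 plasmid DNA (20 μg/mL) in 5 mM Tris/HCl, 50 mM NaClO4, pH 7.39 was incubated with test compound at compound:DNA molar ratios of […] for 20 h at 37 °C in the dark. Free DNA and cisplatin-DNA adduct served as controls. Samples were run on 1% agarose in TAE for 1.5 h at 80 V, then stained 30 min with GelRed.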

[6] = Solubility; assay type: physicochemical
[7] = Stability in solution by 31P{1H} NMR; assay type: physicochemical; conditions: for half-life in d6-DMSO:D2O mixture: d6-DMSO:D2O (1:1 / 50:50)

N.N.[Cl][Pt][Cl] [Cisplatin, cisplatin]
times less toxic to PBMC than to Jurkat cell lines [1]: 70 times
death of Jurkat-shBak cells [2]: less than 8%
death of Jurkat control (CN) cells [3]: around 60%

O=C(N=P12CN3CN(CN(C3)C1)C2)c1ccccn1 [TPA=N-C(O)-2-NC5H4]
time to 50% decomposition in D2O ([4]; D2O): 12 h
half-life in d6-DMSO:D2O (1:1) ([4]; d6-DMSO:D2O (1:1)): 48 h

O=C(N=P12CN3CN(CN(C3)C1)C2)c1ccccc1Br [compound 1, TPA=N-C(O)-2BrC6H4]
change in electrophoretic mobility of pBR322 forms (CCC Form I, OC Form II) [5]: does not cause any shift for either form
Solubility (H2O) [6]: 28 mM (≈ 9940 µg/mL)
solubility in H2O [6]: 10000 µg/mL (≈ 28.2 mM)
half-life in D2O ([7]; D2O): 48 h
stability in DMSO solution ([7]; DMSO): over two weeks
half-life in d6-DMSO:D2O mixture [7]: 336 h

[Pd{C6H4(C(O)N=TPA-kC,N)-2}{C12H6N2(C6H4SO3Na)2}] [compound 5]
Solubility (H2O) [6]: 1.0 mM and 0.90 mg/mL
stability under biological testing conditions ([7]; 24 h): stable
stable in d6-DMSO solution over ([7]; d6-DMSO): over 2 days
half-life in d6-DMSO:D2O mixture [7]: above 4 days
